From ChEMBL document CHEMBL3826895, “Pterin-sulfa conjugates as dihydropteroate synthase inhibitors and antibacterial agents” (Bioorg Med Chem Lett, 2016)
In brackets after ≈: the same amount, converted by molar mass.

Key:
Escherichia coli [1] = test: Antibacterial activity against Escherichia coli K-12 in M9 minimal media by turbidometric method; format: functional
Escherichia coli [2] = test: Antibacterial activity against Escherichia coli K-12 in M9 minimal media in presence of methionine by turbidometric method; format: functional
Escherichia coli [3] = test: Antibacterial activity against Escherichia coli K-12 in M9 minimal media in presence of folate precursor PABA by turbidometric method; format: functional
Dihydropteroate synthase [4] = target: T1, Dihydropteroate synthase (Bacillus anthracis, UniProt Q81VW8); test: Inhibition of fluorescein-labeled probe binding to Bacillus anthracis N-terminal His-tagged DHPS incubated for 1 hr in presence of sodium pyrophosphate by fluorescence polarization assay
T1 sequence (Q81VW8 whole entry): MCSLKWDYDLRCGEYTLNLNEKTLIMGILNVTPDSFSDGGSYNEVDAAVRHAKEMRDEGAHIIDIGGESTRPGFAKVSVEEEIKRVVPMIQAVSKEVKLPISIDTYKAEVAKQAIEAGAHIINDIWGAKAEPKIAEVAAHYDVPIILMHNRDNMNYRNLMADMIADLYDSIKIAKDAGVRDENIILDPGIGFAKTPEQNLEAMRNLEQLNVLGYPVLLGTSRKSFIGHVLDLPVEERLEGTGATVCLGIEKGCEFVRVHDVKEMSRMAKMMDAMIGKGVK
Method in brief: (§1)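 Competition binding of test compounds against a probe on B. anthracis DHPS, read by fluorescence polarization as displacement of the probe; run without added pyrophosphate or with 2 mM sodium pyrophosphate, the DHPS reaction byproduct, to confirm site-specific binding; IC50 values derived from probe displacement.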

Dihydropteroate synthase [5] = target: T1, Dihydropteroate synthase; test: Inhibition of fluorescein-labeled probe binding to Bacillus anthracis N-terminal His-tagged DHPS incubated for 1 hr by fluorescence polarization assay; method in brief: as §1

Row | SMILES | MIC (Escherichia coli [1]) [µM] | MIC (Escherichia coli [2]) [µM] | MIC (Escherichia coli [3]) [µM] | IC50 (Dihydropteroate synthase [4]) [µM] | IC50 (Dihydropteroate synthase [5]) [µM]
1 | CC(=O)Nc1nc2ncc(CNc3ccc(S(=O)(=O)Nc4onc(C)c4C)cc3)nc2c(=O)[nH]1 | 1.5 (≈ 0.727 µg/mL) | 5.9 | 249 |  | 
2 | CC(=O)Nc1nc2ncc(CNc3ccc(S(=O)(=O)NC(C)=O)cc3)nc2c(=O)[nH]1 | 22 (≈ 9.49 µg/mL) | 58 | > 934 |  | 
3 | CC(=O)Nc1nc2ncc(CNc3ccc(S(=O)(=O)c4ccc(N)cc4)cc3)nc2c(=O)[nH]1 | 25 (≈ 11.6 µg/mL) | 50 | > 934 |  | 
4 | Cc1cc(NS(=O)(=O)c2ccc(NCc3cnc4nc(N)[nH]c(=O)c4n3)cc2)no1 | 10.9 (≈ 4.67 µg/mL) | 29 | 467 | 3.4 | 20.6
5 | COc1ncnc(NS(=O)(=O)c2ccc(NCc3cnc4nc(NC(C)=O)[nH]c(=O)c4n3)cc2)c1OC | 3.8 (≈ 2 µg/mL) | 10.1 | > 644 |  | 
6 | COc1ncnc(NS(=O)(=O)c2ccc(NCc3cnc4nc(N)[nH]c(=O)c4n3)cc2)c1OC | 34.3 (≈ 16.7 µg/mL) | 172 | > 412 | 11.5 | 15.2
7 | CC(=O)Nc1nc2ncc(CNc3ccc(S(=O)(=O)Nc4ccccn4)cc3)nc2c(=O)[nH]1 | 2.7 (≈ 1.26 µg/mL) | 6.3 | 669 |  | 
8 | CC(=O)Nc1nc2ncc(CNc3ccc(S(=O)(=O)Nc4cc(C)on4)cc3)nc2c(=O)[nH]1 | 0.8 (≈ 0.376 µg/mL) | 1.5 | 263 |  | 
9 | COc1cc(NS(=O)(=O)c2ccc(NCc3cnc4nc(N)[nH]c(=O)c4n3)cc2)nc(OC)n1 | 17.2 (≈ 8.35 µg/mL) | 86 | > 412 | 1.9 | 26.8
10 | Nc1nc2ncc(CNc3ccc(S(=O)(=O)Nc4ncccn4)cc3)nc2c(=O)[nH]1 | 17.1 (≈ 7.27 µg/mL) | 78 | > 470 | 9.4 | 19.3
11 | Nc1ccc(S(=O)(=O)c2ccc(NCc3cnc4nc(N)[nH]c(=O)c4n3)cc2)cc1 | 197 (≈ 83.4 µg/mL) | 236 | 236 | 11.3 | 17.8
12 | Nc1nc2ncc(CNc3ccc(S(=O)(=O)Nc4ccccn4)cc3)nc2c(=O)[nH]1 | 29.5 (≈ 12.5 µg/mL) | 98 | > 471 | 2.5 | > 62.5
13 | CC(=O)Nc1nc2ncc(CNc3ccc(S(=O)(=O)Nc4ncccn4)cc3)nc2c(=O)[nH]1 | 1.6 (≈ 0.748 µg/mL) | 6.2 | 666 |  | 
14 | COc1cc(NS(=O)(=O)c2ccc(NCc3cnc4nc(NC(C)=O)[nH]c(=O)c4n3)cc2)nc(OC)n1 | 1.6 (≈ 0.844 µg/mL) | 3.4 | 537 |  | 
15 | Cc1noc(NS(=O)(=O)c2ccc(NCc3cnc4nc(N)[nH]c(=O)c4n3)cc2)c1C | 28.3 (≈ 12.5 µg/mL) | 47 | > 412 | 8.1 | 22.5
16 | CC(=O)NS(=O)(=O)c1ccc(NCc2cnc3nc(N)[nH]c(=O)c3n2)cc1 | 136 (≈ 53 µg/mL) | > 200 | > 514 | 17.1 | 18.6
17 | CC1(C)S[C@@H]2[C@H](NC(=O)[C@H](N)c3ccccc3)C(=O)N2[C@H]1C(=O)O [AMPICILLIN] | 1.58 (≈ 0.552 µg/mL) | 2.1 | 2 |  | 
18 | O=C(N[C@H](CO)[C@H](O)c1ccc([N+](=O)[O-])cc1)C(Cl)Cl [CHLORAMPHENICOL] | 8.5 (≈ 2.75 µg/mL) | 9.7 | 9.7 |  | 
19 | COc1cc(Cc2cnc(N)nc2N)cc(OC)c1OC [TRIMETHOPRIM] | 1.7 (≈ 0.494 µg/mL) | 0.7 | 1.4 |  | 
